This test in a line: Inhibition of Porphyromonas gingivalis gamma-carbonic anhydrase expressed in Escherichia coli preincubated for 15 mins by stopped flow CO2 hydration assay. In a few lines:
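CO2 hydration followed by stopped-flow with phenol red (0.2 mM) read at 557 nm. Buffer was 20 mM Hepes pH 7.4 with 20 mM NaBF4 for ionic strength, and CO2 was 1.7–17 mM. Initial rates came from ≥6 traces of the first 5–10% of reaction over 10–100 s, with uncatalyzed rate subtracted. Inhibitor was diluted in water from 10 mM stock and preincubated with enzyme 15 min at rt. KI came from nonlinear least squares plus Cheng–Prusoff, mean of ≥3 determinations.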

Molecules are shown by their SMILES.

Compound `CC(=O)NC(CCCCNC(=O)OC(C)(C)C)C(=O)Nc1cccc(S(N)(=O)=O)c1` (stereo not given) yielded a Ki of 54.2 nM.

`CC(C)(C)OC(=O)NCCCC(=O)NCc1ccc(S(N)(=O)=O)cc1` gave a Ki of 490 nM.

On to `CC(C)(C)OC(=O)NCCCC(=O)NCCc1ccc(S(N)(=O)=O)cc1`, for which the Ki is 233 nM.

`NCCCC(=O)NCc1ccc(S(N)(=O)=O)cc1` had a Ki of 42.7 nM.

As to `NCCCC(=O)NCCc1ccc(S(N)(=O)=O)cc1`, the inhibitory constant (Ki) was 65.9 nM.

`CC(C)(C)OC(=O)/N=C(\NCCCC(=O)NCc1ccc(S(N)(=O)=O)cc1)NC(=O)OC(C)(C)C`: the Ki was 74 nM.

For the compound `CC(C)(C)OC(=O)/N=C(\NCCCC(=O)NCCc1ccc(S(N)(=O)=O)cc1)NC(=O)OC(C)(C)C`, the affinity, expressed as Ki, was 90.6 nM.

Regarding `N=C(N)NCCCC(=O)NCc1ccc(S(N)(=O)=O)cc1`, the Ki turned out to be 887 nM.

Consider `N=C(N)NCCCC(=O)NCCc1ccc(S(N)(=O)=O)cc1`, for which the affinity corresponds to a Ki of 40.1 nM.

On to `CC(=O)NC(CCCCNC(=O)OC(C)(C)C)C(=O)NCc1ccc(S(N)(=O)=O)cc1` (stereo not given), for which the Ki was found to be 89 nM. Compared with the last compound, the Ki is about 2.2-fold higher.

`CC(=O)NC(CCCCNC(=O)OC(C)(C)C)C(=O)NCCc1ccc(S(N)(=O)=O)cc1` (stereo not given) registered a Ki of 312 nM.

In turn, `CC(=O)NC(CCCCN)C(=O)NCc1ccc(S(N)(=O)=O)cc1` (stereo not given) yielded a Ki of 74.1 nM.

`CC(=O)NC(CCCCN)C(=O)NCCc1ccc(S(N)(=O)=O)cc1` (stereo not given) showed an inhibitory constant (Ki) of 70.5 nM.

For `CC(=O)NC(CCCCN/C(=N/C(=O)OC(C)(C)C)NC(=O)OC(C)(C)C)C(=O)NCc1ccc(S(N)(=O)=O)cc1` (stereo not given), the Ki was 77.6 nM.

The compound `CC(=O)NC(CCCCN/C(=N/C(=O)OC(C)(C)C)NC(=O)OC(C)(C)C)C(=O)NCCc1ccc(S(N)(=O)=O)cc1` (stereo not given) displayed a Ki of 60.8 nM.

`CC(=O)NC(CCCCNC(=N)N)C(=O)NCc1ccc(S(N)(=O)=O)cc1` (stereo not given): the Ki stood at 80.7 nM.

As to `CC(=O)NC(CCCCNC(=N)N)C(=O)NCCc1ccc(S(N)(=O)=O)cc1` (stereo not given), the affinity, expressed as Ki, was 370 nM. Against the preceding compound, the Ki is about 4.6-fold higher.

`CC(C)(C)OC(=O)NCCCC(=O)Nc1cccc(S(N)(=O)=O)c1`: affinity was put at a Ki of 1240 nM.

`CC(C)(C)OC(=O)NCCCC(=O)Nc1ccc(S(N)(=O)=O)cc1` registered a Ki of 56 nM.

`COC(=O)C(CCCCNC(=O)OCc1ccccc1)NC(=O)c1ccc(S(N)(=O)=O)cc1` (stereo not given) returned a Ki of 85.4 nM.

In general, Ki refers to the equilibrium dissociation constant of an inhibitor or competing ligand from its target. A lower Ki goes with tighter binding.
